The record followed here is ChEMBL document CHEMBL1138439, “Synthesis and structure-activity relationship of novel diarylpyrazole imide analogues as CB1 cannabinoid receptor ligands” (Bioorg Med Chem, 2009).

A value given as a limit tells only on which side of the number the result lay.

For the first assay, the target named is Cannabinoid receptor 1 (Rattus norvegicus, UniProt P20272). Put plainly: Displacement of [3H]CP-55940 from CB1R in Sprague-Dawley rat cerebellar membrane.
Chain of Cannabinoid receptor 1 (P20272 whole entry): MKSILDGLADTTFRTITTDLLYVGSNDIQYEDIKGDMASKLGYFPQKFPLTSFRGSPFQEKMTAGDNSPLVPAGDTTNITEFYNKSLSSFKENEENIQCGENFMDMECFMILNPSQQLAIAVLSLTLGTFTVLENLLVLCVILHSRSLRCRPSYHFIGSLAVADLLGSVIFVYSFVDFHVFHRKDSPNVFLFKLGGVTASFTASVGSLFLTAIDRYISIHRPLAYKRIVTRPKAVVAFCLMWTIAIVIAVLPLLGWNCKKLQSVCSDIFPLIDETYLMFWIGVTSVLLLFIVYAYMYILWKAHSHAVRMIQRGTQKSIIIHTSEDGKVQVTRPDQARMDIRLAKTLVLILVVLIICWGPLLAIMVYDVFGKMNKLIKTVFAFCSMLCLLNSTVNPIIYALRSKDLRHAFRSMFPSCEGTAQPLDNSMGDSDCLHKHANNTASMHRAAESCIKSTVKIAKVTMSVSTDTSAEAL
Conditions: not given
Set-up: species or system Cerebellum. (In general: Loss of bound radioactivity is the signal in a displacement assay; it reports binding, not function.)
What is called IC50 is the point on the concentration scale where inhibition reaches its midpoint. With `Cc1c(C(=O)NC(=O)NC(C)(C)C)nn(-c2ccc(Cl)cc2Cl)c1-c1ccc(Cl)cc1`, the concentration for half-maximal inhibition (IC50) entry is given as “ND(Insoluble)”.

Turning to `Cc1c(C(=O)NC(=O)NCC2CCCCC2)nn(-c2ccc(Cl)cc2Cl)c1-c1ccc(Cl)cc1`, the IC50 entry is “ND(Insoluble)”.

The assay is the same for the next values; noted with them: read-out: IC50.
As for `Cc1c(C(=O)NS(=O)(=O)Cc2ccccc2)nn(-c2ccc(Cl)cc2Cl)c1-c1ccc(Cl)cc1`, the IC50 is > 10 µM.

Take `CCCC(CCC)C(=O)N(C)C(=O)c1nn(-c2ccc(Cl)cc2Cl)c(-c2ccc(Cl)cc2)c1C`: the IC50 is 0.247 µM. On the same count and under the same terms, in the case of `CCC(C)(C)C(=O)N(C)C(=O)c1nn(-c2ccc(Cl)cc2Cl)c(-c2ccc(Cl)cc2)c1C` it was 0.227 µM. On the same count and under the same terms, to `Cc1ccc(S(=O)(=O)NC(=O)c2nn(-c3ccc(Cl)cc3Cl)c(-c3ccc(Cl)cc3)c2C)cc1` belongs > 10 µM; to `Cc1c(C(=O)NS(=O)(=O)c2ccccc2)nn(-c2ccc(Cl)cc2Cl)c1-c1ccc(Cl)cc1`, 3.64 µM; to `CCCCS(=O)(=O)NC(=O)c1nn(-c2ccc(Cl)cc2Cl)c(-c2ccc(Cl)cc2)c1C`, > 10 µM. The same measure, in the same setting: in the case of `Cc1c(C(=O)NS(=O)(=O)c2cccc(F)c2)nn(-c2ccc(Cl)cc2Cl)c1-c1ccc(Cl)cc1` it was > 10 µM.

`CCC(CC)C(=O)N(C)C(=O)c1nn(-c2ccc(Cl)cc2Cl)c(-c2ccc(Cl)cc2)c1C`: the IC50 is 0.265 µM.

Consider `Cc1c(C(=O)NS(=O)(=O)c2ccc(F)cc2)nn(-c2ccc(Cl)cc2Cl)c1-c1ccc(Cl)cc1`, for which the IC50 came out at 1.2 µM. The same measure, in the same setting: in the case of `Cc1c(C(=O)N(C)C(=O)C(C)(C)C)nn(-c2ccc(Cl)cc2Cl)c1-c1ccc(Cl)cc1` it was 0.22 µM; in that of `Cc1c(C(=O)NS(=O)(=O)C(C)C)nn(-c2ccc(Cl)cc2Cl)c1-c1ccc(Cl)cc1`, > 10 µM; in that of `Cc1c(C(=O)N(C)C(=O)C2CCCCC2)nn(-c2ccc(Cl)cc2Cl)c1-c1ccc(Cl)cc1`, 0.167 µM. The same measure, in the same setting: to `CCCS(=O)(=O)NC(=O)c1nn(-c2ccc(Cl)cc2Cl)c(-c2ccc(Cl)cc2)c1C` belongs > 10 µM; to `Cc1c(C(=O)NS(=O)(=O)c2cccc(Cl)c2)nn(-c2ccc(Cl)cc2Cl)c1-c1ccc(Cl)cc1`, 1.2 µM. The same measure, in the same setting: in the case of `Cc1c(C(=O)NS(=O)(=O)c2ccc(Cl)cc2)nn(-c2ccc(Cl)cc2Cl)c1-c1ccc(Cl)cc1` it was > 10 µM.

Another assay concerns Mus musculus. Put plainly: Reduction in body weight of diet induced obese C57BL/6J mouse at 10 mL/kg, po for 14 days. The class given is functional. Details: scale not given: the % may be the effect or the level left.
Conditions: not given
The method, boiled down:
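Body weight change (g) from start was tracked daily over days 0–14 and compared with a vehicle-treated control group.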
`Cc1c(C(=O)NC(=O)C(C)(C)C)nn(-c2ccc(Cl)cc2Cl)c1-c1ccc(Cl)cc1`: the Activity is given as 2.2%. On the same count and under the same terms, to `Cc1c(C(=O)NN2CCCCC2)nn(-c2ccc(Cl)cc2Cl)c1-c1ccc(Cl)cc1` [RIMONABANT] belongs 11.5%.
